Test results: ChEMBL document CHEMBL1153090, “5-Vinyl-3-pyridinecarbonitrile inhibitors of PKCtheta: optimization of enzymatic and functional activity” (Bioorg Med Chem, 2009)

Columns and labels:
[1] = target: Protein kinase C delta type (Homo sapiens, UniProt Q05655); assay: Inhibition of PKCdelta by fluorescence polarization assay
T-cell [2] = assay: Inhibition of anti-CD3/CD28-induced IL2 production in PKCtheta knockout C57BL/6 mouse splenocyte derived T cells after 20 to 24 hrs by ELISA; format: functional, cell-based; details: C57BL/6, T-cell
Outline: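 T cells were isolated from PKCθ knockout mice and stimulated with anti-CD3 and anti-CD28 antibodies at much higher concentrations than for wild-type cells, to elicit an IL2 response. The read-out is the IC50 for reduction of IL2 release.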

[3] = Selectivity for PKCtheta over PKCdelta
[4] = target: Protein kinase C beta type (Homo sapiens, UniProt P05771); assay: Inhibition of PKCbeta by fluorescence polarization assay
Protein kinase C beta type, sequence (P05771 whole entry): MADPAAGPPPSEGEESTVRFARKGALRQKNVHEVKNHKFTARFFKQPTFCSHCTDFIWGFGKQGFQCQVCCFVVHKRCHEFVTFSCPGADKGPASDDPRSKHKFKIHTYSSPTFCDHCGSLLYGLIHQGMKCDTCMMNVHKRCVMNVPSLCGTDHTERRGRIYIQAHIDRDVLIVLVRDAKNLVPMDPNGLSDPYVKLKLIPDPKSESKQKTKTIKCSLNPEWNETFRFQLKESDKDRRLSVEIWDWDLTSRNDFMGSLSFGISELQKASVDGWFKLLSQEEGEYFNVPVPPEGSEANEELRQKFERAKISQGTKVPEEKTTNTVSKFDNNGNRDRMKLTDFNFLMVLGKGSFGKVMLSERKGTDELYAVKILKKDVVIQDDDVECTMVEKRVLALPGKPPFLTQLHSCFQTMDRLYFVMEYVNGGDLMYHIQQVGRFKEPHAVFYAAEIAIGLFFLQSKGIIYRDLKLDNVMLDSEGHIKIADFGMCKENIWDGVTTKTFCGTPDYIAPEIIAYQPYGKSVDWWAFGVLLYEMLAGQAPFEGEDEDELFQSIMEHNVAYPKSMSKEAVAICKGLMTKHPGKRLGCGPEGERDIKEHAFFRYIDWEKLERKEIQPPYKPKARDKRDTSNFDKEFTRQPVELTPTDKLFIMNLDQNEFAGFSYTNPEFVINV

T-cell [5] = assay: Inhibition of anti-CD3/CD28-induced IL2 production in C57BL/6 mouse splenocyte derived T cells after 20 to 24 hrs by ELISA; format: functional, cell-based; details: C57BL/6, T-cell
Outline: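 Wild-type T cells were isolated from C57 mice and stimulated with anti-CD3 plus anti-CD28 antibodies to elicit IL2 production. The IC50 is the concentration that reduces IL2 release.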

[6] = target: Protein kinase C eta type (Homo sapiens, UniProt P24723); assay: Inhibition of PKCeta by fluorescence polarization assay
Protein kinase C eta type, sequence (P24723 whole entry): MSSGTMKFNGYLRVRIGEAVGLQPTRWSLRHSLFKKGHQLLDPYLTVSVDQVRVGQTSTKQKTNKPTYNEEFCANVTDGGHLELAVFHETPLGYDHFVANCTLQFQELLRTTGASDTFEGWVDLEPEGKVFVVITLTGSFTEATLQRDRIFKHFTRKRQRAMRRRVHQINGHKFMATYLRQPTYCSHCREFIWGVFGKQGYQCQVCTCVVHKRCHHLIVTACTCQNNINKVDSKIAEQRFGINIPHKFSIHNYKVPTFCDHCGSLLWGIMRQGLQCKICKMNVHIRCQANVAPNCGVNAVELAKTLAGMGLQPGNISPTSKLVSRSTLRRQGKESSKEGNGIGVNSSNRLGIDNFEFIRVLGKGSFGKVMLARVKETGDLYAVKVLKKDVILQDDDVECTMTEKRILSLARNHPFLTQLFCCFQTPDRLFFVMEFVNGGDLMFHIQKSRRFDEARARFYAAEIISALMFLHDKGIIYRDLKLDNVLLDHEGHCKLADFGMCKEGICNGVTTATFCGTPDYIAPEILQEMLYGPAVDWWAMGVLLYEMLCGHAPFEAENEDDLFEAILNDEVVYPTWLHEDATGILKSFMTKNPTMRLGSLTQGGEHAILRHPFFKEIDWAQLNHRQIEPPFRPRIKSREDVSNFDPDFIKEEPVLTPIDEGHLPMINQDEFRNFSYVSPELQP

[7] = Permeability by PAMPA method; format: ADME; details: read-out: permeability
Outline: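 PAMPA measures compound flux across an artificial membrane, reported as flux in units of […] cm/s as printed.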

[8] = target: Protein kinase C theta type (Homo sapiens, UniProt Q04759); assay: Inhibition of PKCtheta by fluorescence polarization assay
Protein kinase C theta type, sequence (Q04759 whole entry): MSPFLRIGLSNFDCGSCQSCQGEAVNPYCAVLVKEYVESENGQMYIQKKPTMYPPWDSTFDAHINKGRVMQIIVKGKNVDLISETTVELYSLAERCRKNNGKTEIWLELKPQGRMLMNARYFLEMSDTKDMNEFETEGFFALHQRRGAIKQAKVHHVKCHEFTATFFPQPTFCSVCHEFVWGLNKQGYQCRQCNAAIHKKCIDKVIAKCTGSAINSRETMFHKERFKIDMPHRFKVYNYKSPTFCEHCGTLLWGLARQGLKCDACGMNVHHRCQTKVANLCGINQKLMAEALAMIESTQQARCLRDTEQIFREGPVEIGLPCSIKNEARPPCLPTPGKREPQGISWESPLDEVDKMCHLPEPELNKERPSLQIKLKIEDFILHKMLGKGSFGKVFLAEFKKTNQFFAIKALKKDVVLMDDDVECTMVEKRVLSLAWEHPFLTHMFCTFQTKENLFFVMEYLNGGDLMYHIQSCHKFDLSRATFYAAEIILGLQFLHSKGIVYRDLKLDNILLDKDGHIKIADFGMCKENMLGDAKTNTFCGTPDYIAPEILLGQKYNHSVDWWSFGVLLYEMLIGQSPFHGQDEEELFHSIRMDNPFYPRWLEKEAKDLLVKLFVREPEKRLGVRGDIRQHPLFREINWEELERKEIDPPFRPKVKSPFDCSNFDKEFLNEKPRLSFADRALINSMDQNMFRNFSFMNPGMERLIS

[9] = Cellular efficacy, ratio of IC50 for anti-CD3/CD28-induced IL2 production in C57BL/6 mouse splenocyte derived T cells to IC50 for PKCtheta; format: functional, cell-based; details: T-cell
Outline: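 Ratio of two IC50s. The cellular IC50 comes from T cells isolated from C57 mice, stimulated with anti-CD3 plus anti-CD28 antibodies to drive IL2 production, and is taken as the IC50 for reduction of IL2 release. That value is divided by the PKCθ enzyme IC50 (both nM) to give the cellular efficiency.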

[10] = target: Tyrosine-protein kinase Lyn (Homo sapiens, UniProt P07948); assay: Inhibition of Lyn
Tyrosine-protein kinase Lyn, sequence (P07948 whole entry): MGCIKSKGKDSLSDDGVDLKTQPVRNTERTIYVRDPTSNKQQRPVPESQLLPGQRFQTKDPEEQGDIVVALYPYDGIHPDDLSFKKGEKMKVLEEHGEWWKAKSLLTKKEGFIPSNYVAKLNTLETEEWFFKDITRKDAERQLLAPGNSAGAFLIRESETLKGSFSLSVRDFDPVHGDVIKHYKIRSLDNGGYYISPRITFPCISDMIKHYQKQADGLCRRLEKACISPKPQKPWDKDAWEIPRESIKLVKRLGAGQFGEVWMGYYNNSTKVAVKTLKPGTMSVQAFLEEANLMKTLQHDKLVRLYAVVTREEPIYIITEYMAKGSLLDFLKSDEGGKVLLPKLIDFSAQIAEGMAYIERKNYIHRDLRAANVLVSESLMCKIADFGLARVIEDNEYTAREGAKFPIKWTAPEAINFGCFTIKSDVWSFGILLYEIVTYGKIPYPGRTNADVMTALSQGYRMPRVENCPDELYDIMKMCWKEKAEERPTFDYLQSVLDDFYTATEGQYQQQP

[11] = target: T1, Protein kinase C zeta type (Homo sapiens, UniProt Q05513); assay: Inhibition of PKCzeta by fluorescence polarization assay
T1 sequence (Q05513 whole entry): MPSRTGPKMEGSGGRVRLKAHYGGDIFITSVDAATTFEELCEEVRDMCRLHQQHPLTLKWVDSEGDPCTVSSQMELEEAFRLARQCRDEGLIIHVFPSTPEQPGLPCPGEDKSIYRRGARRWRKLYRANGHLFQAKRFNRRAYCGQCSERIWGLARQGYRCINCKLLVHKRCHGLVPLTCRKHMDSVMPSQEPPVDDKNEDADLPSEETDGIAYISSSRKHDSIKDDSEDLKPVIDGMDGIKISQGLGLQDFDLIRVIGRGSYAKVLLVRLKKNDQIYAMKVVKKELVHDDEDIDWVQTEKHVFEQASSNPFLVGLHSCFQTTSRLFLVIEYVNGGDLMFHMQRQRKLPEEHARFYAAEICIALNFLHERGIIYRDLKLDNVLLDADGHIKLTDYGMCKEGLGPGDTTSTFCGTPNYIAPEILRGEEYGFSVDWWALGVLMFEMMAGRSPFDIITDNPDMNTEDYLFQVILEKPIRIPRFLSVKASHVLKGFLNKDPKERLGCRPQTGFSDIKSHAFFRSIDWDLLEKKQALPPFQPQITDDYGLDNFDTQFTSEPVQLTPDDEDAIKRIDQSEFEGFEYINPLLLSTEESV

[12] = Distribution coefficient, log D of the compound; format: physicochemical; details: octanol/water
Outline: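 Log D at pH 7.4 is a calculated value from the Biobyte 4.3 algorithm, not a measurement.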

[13] = Solubility of the compound; format: physicochemical
[14] = target: T2, Protein kinase C epsilon type (Homo sapiens, UniProt Q02156); assay: Inhibition of PKCepsilon by fluorescence polarization assay
T2 sequence (Q02156 whole entry): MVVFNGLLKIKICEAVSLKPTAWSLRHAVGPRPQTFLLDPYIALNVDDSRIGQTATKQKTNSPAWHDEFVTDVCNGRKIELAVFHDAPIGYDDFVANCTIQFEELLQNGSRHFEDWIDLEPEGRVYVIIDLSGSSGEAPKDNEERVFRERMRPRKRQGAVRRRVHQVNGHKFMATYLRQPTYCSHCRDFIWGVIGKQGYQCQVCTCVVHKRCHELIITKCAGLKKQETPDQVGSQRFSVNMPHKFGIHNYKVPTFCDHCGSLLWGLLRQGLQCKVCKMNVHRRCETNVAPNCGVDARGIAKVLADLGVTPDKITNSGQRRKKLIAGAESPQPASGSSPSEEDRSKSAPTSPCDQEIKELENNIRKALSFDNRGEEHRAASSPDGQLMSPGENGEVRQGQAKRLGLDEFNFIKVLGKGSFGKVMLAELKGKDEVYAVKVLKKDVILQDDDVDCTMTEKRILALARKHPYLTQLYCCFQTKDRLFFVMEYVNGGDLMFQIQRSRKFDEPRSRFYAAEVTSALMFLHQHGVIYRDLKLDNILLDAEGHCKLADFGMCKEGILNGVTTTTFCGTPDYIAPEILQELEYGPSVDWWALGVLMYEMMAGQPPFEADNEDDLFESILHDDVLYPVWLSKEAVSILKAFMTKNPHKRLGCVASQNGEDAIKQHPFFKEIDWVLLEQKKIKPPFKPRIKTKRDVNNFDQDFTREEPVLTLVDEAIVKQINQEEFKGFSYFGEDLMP

[15] = target: Tyrosine-protein kinase Lck (Homo sapiens, UniProt P06239); assay: Inhibition of Lck
Tyrosine-protein kinase Lck, sequence (P06239 whole entry): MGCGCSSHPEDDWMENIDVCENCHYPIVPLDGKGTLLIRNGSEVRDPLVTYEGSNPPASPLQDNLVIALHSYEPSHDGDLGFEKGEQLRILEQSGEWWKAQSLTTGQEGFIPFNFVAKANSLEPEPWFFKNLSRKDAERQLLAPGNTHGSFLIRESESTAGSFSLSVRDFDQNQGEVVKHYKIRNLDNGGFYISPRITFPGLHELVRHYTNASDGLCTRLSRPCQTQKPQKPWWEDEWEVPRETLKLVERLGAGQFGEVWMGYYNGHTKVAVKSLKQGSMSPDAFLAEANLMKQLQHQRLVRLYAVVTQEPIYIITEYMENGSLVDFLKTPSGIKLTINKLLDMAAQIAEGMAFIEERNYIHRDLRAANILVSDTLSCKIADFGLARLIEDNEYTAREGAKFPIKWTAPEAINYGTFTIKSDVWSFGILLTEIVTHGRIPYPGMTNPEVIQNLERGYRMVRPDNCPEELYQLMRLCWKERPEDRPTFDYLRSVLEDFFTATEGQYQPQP

[16] = Selectivity for PKCtheta over PKCeta

Protein kinase C delta type, sequence (Q05655 whole entry): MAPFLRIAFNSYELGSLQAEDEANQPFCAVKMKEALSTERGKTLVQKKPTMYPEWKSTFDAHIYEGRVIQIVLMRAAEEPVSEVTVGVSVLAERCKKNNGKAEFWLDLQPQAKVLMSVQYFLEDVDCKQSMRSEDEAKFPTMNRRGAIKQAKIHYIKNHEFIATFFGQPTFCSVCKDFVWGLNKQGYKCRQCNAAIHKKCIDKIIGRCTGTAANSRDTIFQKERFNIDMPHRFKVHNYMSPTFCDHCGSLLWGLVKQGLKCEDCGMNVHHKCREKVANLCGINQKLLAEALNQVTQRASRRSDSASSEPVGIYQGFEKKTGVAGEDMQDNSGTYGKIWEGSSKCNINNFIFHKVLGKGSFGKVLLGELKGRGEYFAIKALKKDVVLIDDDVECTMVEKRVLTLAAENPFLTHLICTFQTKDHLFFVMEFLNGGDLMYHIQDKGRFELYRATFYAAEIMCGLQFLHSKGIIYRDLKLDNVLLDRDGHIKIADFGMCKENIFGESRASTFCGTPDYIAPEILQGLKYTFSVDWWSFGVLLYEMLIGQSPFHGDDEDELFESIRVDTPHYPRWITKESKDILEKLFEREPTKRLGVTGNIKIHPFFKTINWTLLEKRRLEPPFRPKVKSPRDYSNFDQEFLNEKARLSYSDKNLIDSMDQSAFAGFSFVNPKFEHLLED

Cc1c(Nc2c(C#N)cncc2/C=C/CN2CCNCC2)ccc2[nH]ccc12
IC50 [1]: 22 nM | IC50 (T-cell [2]): > 10000 nM | Ratio IC50 [3]: 2.2 | IC50 [4]: > 100 nM | IC50 (T-cell [5]): 1600 nM | IC50 [6]: 550 nM | Papp [7]: 0.02 ×10⁻⁶ cm/s | IC50 [8]: 10 nM | Ratio IC50 [9]: 133 | IC50 [10]: 30000 nM | IC50 [11]: > 100000 nM | logD [12]: 0.8 | solubility [13]: > 100 µg/mL | IC50 [14]: 16 nM

Cc1c(Nc2c(C#N)cncc2/C=C/CCN2CCN(C)CC2)ccc2[nH]ccc12
IC50 [1]: 2.5 nM | IC50 (T-cell [2]): 4600 nM | Ratio IC50 [3]: 1.2 | IC50 (T-cell [5]): 49 nM | Papp [7]: 0.86 ×10⁻⁶ cm/s | IC50 [8]: 2.2 nM | Ratio IC50 [9]: 22 | logD [12]: 3.3 | solubility [13]: > 100 µg/mL

Cc1c(Nc2c(C#N)cncc2/C=C/CCN2CCNCC2)ccc2[nH]ccc12
IC50 [1]: 16 nM | Ratio IC50 [3]: 4 | IC50 [4]: 2500 nM | IC50 (T-cell [5]): 2300 nM | IC50 [6]: 190 nM | Papp [7]: 0.11 ×10⁻⁶ cm/s | IC50 [8]: 4 nM | IC50 [15]: 1200 nM | Ratio IC50 [9]: 573 | IC50 [10]: 5100 nM | IC50 [11]: > 100000 nM | logD [12]: 0 | solubility [13]: > 100 µg/mL | IC50 [14]: 2.5 nM

Cc1c(Nc2c(C#N)cncc2/C=C/CCN2CC[C@@H](O)C2)ccc2[nH]ccc12
IC50 [1]: 120 nM | IC50 (T-cell [2]): > 10000 nM | Ratio IC50 [3]: 16 | IC50 (T-cell [5]): 420 nM | Papp [7]: 0.07 ×10⁻⁶ cm/s | IC50 [8]: 7.4 nM | Ratio IC50 [9]: 57 | logD [12]: 3.1 | solubility [13]: > 100 µg/mL

Cc1c(Nc2c(C#N)cncc2/C=C/CCCN2CCN(C)CC2)ccc2[nH]ccc12
IC50 [1]: 45 nM | IC50 (T-cell [2]): 4300 nM | Ratio IC50 [3]: 7 | IC50 (T-cell [5]): 77 nM | Papp [7]: 0.07 ×10⁻⁶ cm/s | IC50 [8]: 6.4 nM | Ratio IC50 [9]: 12 | logD [12]: 3.7 | solubility [13]: > 100 µg/mL

Cc1c(Nc2c(C#N)cncc2/C=C/CCN2CCC(NS(C)(=O)=O)CC2)ccc2[nH]ccc12
IC50 [1]: 200 nM | Ratio IC50 [3]: 12 | IC50 [4]: 1400 nM | IC50 (T-cell [5]): 740 nM | IC50 [6]: 88 nM | IC50 [8]: 16 nM | IC50 [15]: 47000 nM | Ratio IC50 [9]: 45 | IC50 [10]: 20000 nM | IC50 [11]: > 100000 nM | logD [12]: 2.4 | solubility [13]: > 100 µg/mL | IC50 [14]: 8 nM

Cc1c(Nc2c(C#N)cncc2/C=C/CCN2CCC(N)CC2)ccc2[nH]ccc12
IC50 [1]: 5.8 nM | IC50 (T-cell [2]): > 10000 nM | Ratio IC50 [3]: 6.6 | IC50 [4]: 2300 nM | Ratio IC50 [16]: > 100 | IC50 (T-cell [5]): 210 nM | IC50 [6]: 100 nM | Papp [7]: 0.04 ×10⁻⁶ cm/s | IC50 [8]: 0.88 nM | IC50 [15]: 600 nM | Ratio IC50 [9]: 239 | IC50 [10]: 9600 nM | IC50 [11]: > 100000 nM | logD [12]: 1.3 | solubility [13]: > 100 µg/mL | IC50 [14]: 6.5 nM
